Results collected from several papers.
Compare with care: the assays were run in different laboratories.
Target: Serine/threonine-protein kinase ULK3 (ULK3, Homo sapiens, UniProt Q6PHR2)
Residues used in one study (Q6PHR2 1-472): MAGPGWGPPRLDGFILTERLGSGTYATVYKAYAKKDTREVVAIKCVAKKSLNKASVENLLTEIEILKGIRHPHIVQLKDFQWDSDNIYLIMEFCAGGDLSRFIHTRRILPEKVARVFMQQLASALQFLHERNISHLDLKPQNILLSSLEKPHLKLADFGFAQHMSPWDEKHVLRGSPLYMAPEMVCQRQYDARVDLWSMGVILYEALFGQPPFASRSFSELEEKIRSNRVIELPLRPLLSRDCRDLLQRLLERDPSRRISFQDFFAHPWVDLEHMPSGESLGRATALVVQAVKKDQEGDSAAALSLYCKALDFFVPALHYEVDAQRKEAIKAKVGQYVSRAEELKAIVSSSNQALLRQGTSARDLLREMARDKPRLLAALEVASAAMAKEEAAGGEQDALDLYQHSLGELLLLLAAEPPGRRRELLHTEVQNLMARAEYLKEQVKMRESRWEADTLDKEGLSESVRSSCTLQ

Cc1cnc(NC2CCOCC2)nc1-n1cnc(C(=O)NC(CN)c2cc(F)cc(Cl)c2)c1 (centres unmarked)  remaining activity (enzyme activity, inhibitor, radiometric; 1 µM): 91%
Cc1cc(NC(=O)c2cccc(S(F)(F)(F)(F)F)c2)cc(-n2ccn3nc(-c4cccnc4)cc23)c1  remaining binding (cell-free assay, competition with immobilised ligand; 1 µM): 75.2%
Nc1ncnc2occ(-c3ccc(NC(=O)Nc4cc(C(F)(F)F)ccc4F)cc3)c12  remaining signal (cell-free assay, inhibitor; 20 µM): 0.6%
Oc1cccc(-c2nc(N3CCOCC3)c3oc4ncccc4c3n2)c1  remaining signal (cell-free assay; 0.5 µM): 99.7%
Cc1ccc(C(=O)Nc2ccc(CN3CCN(C)CC3)c(C(F)(F)F)c2)cc1C#Cc1cnc2cccnn12  remaining activity (enzyme activity, inhibitor; 23.5 nM): 61%
O=C(Nc1cnn(-c2csc(C(=O)NC3COC3)c2)c1)Nc1ccccc1Cl  remaining activity (enzyme activity, inhibitor; 5 µM): 111%
Cn1nc(C(F)(F)F)cc1-c1cnc(N2CCc3cc(S(=O)(=O)Nc4c(F)cc(Cl)cc4F)cc(N4CCCC4=O)c32)nc1  remaining binding (cell-free assay, competition with immobilised ligand; 1 µM): 100%
CS(=O)(=O)CCNCc1ccc(-c2ccc3ncnc(Nc4ccc(OCc5cccc(F)c5)c(Cl)c4)c3c2)o1  remaining signal (cell-free assay; 0.5 µM): 106%
CC(C)(O)[C@H]1CC[C@H](Nc2ccc3ncc(-c4cccc(C(F)(F)F)c4)n3n2)CC1  remaining activity (enzyme activity, inhibitor; 1 µM): 86.2%
c1ccc(N2CCN(Cc3nc4ccccc4[nH]3)CC2)nc1  remaining binding (binding, competition with immobilised ligand; 1 µM): 100%
COc1cc2c(Nc3ccc(Br)cc3F)ncnc2cc1OCC1CCN(C)CC1  remaining signal (cell-free assay; 0.5 µM): 105%
C[C@@H](c1cccc(C#N)c1)n1cc(Cl)cc(C(N)=O)c1=N  remaining binding (cell-free assay, competition with immobilised ligand; 1 µM): 75%
COc1cc2c(N3CCN(C(=O)Nc4ccc(OC(C)C)cc4)CC3)ncnc2cc1OCCCN1CCCCC1  remaining signal (cell-free assay; 0.5 µM): 101%
O=C(Nc1cnn(-c2csc(C(=O)NC3COC3)c2)c1)Nc1c(F)cccc1Cl  remaining activity (enzyme activity, inhibitor; 5 µM): 76.6%
